Consider 97 molecules from ChEMBL document CHEMBL4513216, “Probing the Open Global Health Chemical Diversity Library for Multistage-Active Starting Points for Next-Generation Antimalarials” (ACS Infect Dis, 2020).

The nature of the data set: Toxicity liver stage against HepG2, at 10uM. The settings on record: human, HepG2-A16-CD81EGFP cells; read-out: INHIBITION
Set-up: test concentration 10 uM, cell line HepG2-A16-CD81EGFP. Format: cell-based. A digest of the protocol:
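Uninfected HepG2-A16-CD81EGFP cells, 3 × 10^3 per well, 1536-well, plated on prespotted compound at 10 μM final, parasite-free screening media added to match infected plates; puromycin 10 μM positive, DMSO 0.5% negative; run in parallel with 48 h PbLuc assay at 37 °C, 5% CO2; viability by CellTiter-Glo luminescence, normalized to controls.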
In the case of `CC1CCCN(C(=O)C2CCN(c3snc4ccccc34)CC2)C1` (configuration not stated), the cytotoxicity at 10 µM amounted to 10.1%.
Under `CC(=O)N1CCC2(C=C(C(=O)NC3CC3)c3ccccc32)CC1` stands 4.59%; under `CC(C)CN1CCN(C(=O)CCn2cccn2)CC1`, -5.45%.
`Cc1nccn1Cc1nnc(C2CCN(c3ccncc3F)CC2)n1C`: the cytotoxicity at 10 µM was -9.36%.
As for `COCC(=O)NCC1CCN(Cc2ccsc2)CC1`, the cytotoxicity at 10 µM is -3.88%.
`N[C@H]1CN(CCCOc2ccccc2)C[C@@H]1C1CC1`: the cytotoxicity at 10 µM amounted to 0.147%.
Consider `O=C1COC2(CCN(C(=O)c3ccoc3)CC2)CN1Cc1cccnc1`, for which the cytotoxicity at 10 µM amounted to 5.29%.
Take `Cc1cccc(=O)n1CCCNc1ncnc2c1CCNCC2`: the cytotoxicity at 10 µM was -9.53%.
For `O=C(c1ccncn1)N1CCC[C@]2(C[C@H](Oc3ncccc3F)CO2)C1`, the cytotoxicity at 10 µM was -0.588%.
Take `COc1cc(N2C[C@@H]3COC[C@]3(COc3ccccn3)C2)ncn1`: the cytotoxicity at 10 µM was 1.35%.
For the molecule `COc1ccnc(N2CCN(C(=O)Cc3csc(C)n3)CC2)n1`, the cytotoxicity at 10 µM was -15.6%.
As for `CC(C)CN1C(=O)CO[C@@H]2CN(C(=O)C3CCOC3)C[C@H]21` (some centres not stated), the cytotoxicity at 10 µM is -70.3%.
Turning to `CCn1nc(C)c2nc(C)nc(NC3CCCC3)c21`, the cytotoxicity at 10 µM worked out at 9.12%.
To `CS(=O)(=O)N1C[C@H]2CC[C@@H](C1)N(CCC(=O)NCc1ccco1)C2` belongs -17.9%.
For the molecule `Cc1ccc(C(NC(=O)CCCN2CCCCC2)C(=O)O)cc1` (configuration not stated), the cytotoxicity at 10 µM is 2.87%.
In the case of `Cc1nsc(N2CCN(C(=O)Nc3ccc4[nH]ccc4c3)CC2)n1`, the cytotoxicity at 10 µM came out at 4.52%.
On to `CN1CCC(C(=O)N2CCCN(c3cccnn3)CC2)C1` (configuration not stated), for which the cytotoxicity at 10 µM is -8.82%.
`CC(C)N1CCOC(Cc2nn3c(Cc4ccccc4)nnc3s2)C1` (configuration not stated): the cytotoxicity at 10 µM was -6.53%.
As for `CCSc1cncc(NCc2ccc(N3CCNC(=O)C3)cc2)n1`, the cytotoxicity at 10 µM came to 15.7%.
In the case of `COCC(=O)N1CCN(CCn2cccn2)c2nc(C)ccc2C1`, the cytotoxicity at 10 µM was 10.5%.
Under `O=C(c1ncccn1)N1CCC[C@]2(C[C@H](OCC3CC3)CO2)C1` stands -86%; under `CN1CCN(C2CCN(CCOc3cccc(Cl)c3)CC2)C1=O`, -2.83%.
To `CC1CN(Cc2noc(C3CC3)n2)CCN1Cc1nccn1C` (configuration not stated) belongs -10%.
Turning to `CCc1cc(N(C)Cc2[nH]nc3c2CCC3)nc(N2CCOCC2)n1`, the cytotoxicity at 10 µM stood at 5.51%.
On to `COCCCSc1ccc(NCc2scnc2C)cc1`, for which the cytotoxicity at 10 µM was found to be 55.3%.
With `CC(O)c1cn(C2CCN(C(=O)C3(C)CCN(C)CC3)CC2)nn1` (configuration not stated), the cytotoxicity at 10 µM was -0.293%.
For `CCc1nc(CN2CCCN(c3nccs3)CC2)no1`, the cytotoxicity at 10 µM is -6.44%.
To `COc1ccc(C(=O)NCCCNc2ccc(C(F)(F)F)cn2)cc1` belongs -3.87%; to `c1ccc(Cc2noc(CN3CCCC3Cn3cccn3)n2)cc1` (configuration not stated), -2.57%; to `COc1ccc(CNC(Cc2ccsc2)c2ccc(C)cn2)cc1OC` (configuration not stated), -4.88%.
Under `COc1cccc(COCC(=O)N2CCCC(c3ccn[nH]3)C2)c1` (configuration not stated) stands -20.9%; under `CCC(NS(C)(=O)=O)c1ccccc1OC` (configuration not stated), -43.1%; under `CS(=O)(=O)N1CCc2sc(C(=O)NCc3ccccc3)cc21`, 0.997%.
Take `CN(CCO)C1CCN(c2ncc3c(n2)CCN3c2ccccc2)CC1`: the cytotoxicity at 10 µM is -2.3%.
For `Cc1ccc(CNC(=O)Nc2nncs2)n1C`, the cytotoxicity at 10 µM was -0.545%.
As to `COc1cc2nc(C)n(CC(=O)NCCC(C)C)c(=O)c2cc1OC`, the cytotoxicity at 10 µM is -3.79%.
Turning to `COc1nccnc1-c1cc(NC2CCNCC2)nc2[nH]ccc12`, the cytotoxicity at 10 µM was -10.7%.
For the molecule `CC(C)C[C@H](N)C(=O)N1CC2(CCNCC2)c2cc(Cl)ccc21`, the cytotoxicity at 10 µM is -8.34%.
`CN(Cc1ccccc1)CC1(O)CCCN(CC(C)(C)C)C1=O` (configuration not stated): the cytotoxicity at 10 µM is -12.4%.
`Cc1cnn(CC2CCCCN2Cc2nc(-c3ccoc3)no2)c1` (configuration not stated): the cytotoxicity at 10 µM was -7.2%.
For the molecule `CSCCNC(=O)c1cc(Br)cn1C(C)C`, the cytotoxicity at 10 µM is -1.16%.
Turning to `CCN1C(=O)C(c2ccccc2)CC12CCN(S(C)(=O)=O)CC2` (configuration not stated), the cytotoxicity at 10 µM stood at 3.2%.
In the case of `COCc1nccc(C2CCCN(Cc3cccc(F)c3)C2)n1` (configuration not stated), the cytotoxicity at 10 µM came to 0.769%.
Under `CNS(=O)(=O)c1ccccc1N1CCN(C(C)C(N)=O)CC1` (configuration not stated) stands 4.87%; under `CCCn1cc(-c2cc(C(=O)N(C)C)c3ccc(C)cc3n2)cn1`, 4.99%; under `COCCOCCC(=O)N1CCC(c2ccccc2C)C1` (configuration not stated), -9.46%.
For `CC(C)C(C)(C#N)NC(=O)Cn1cc(-c2ccccc2)cn1` (configuration not stated), the cytotoxicity at 10 µM came out at 8.34%.
As to `COCCN1C(=O)CC(N2CCN(c3ccc(F)cc3)CC2)C1=O` (configuration not stated), the cytotoxicity at 10 µM was -9.26%.
In the case of `Cc1noc(C)c1CN(C)C(=O)c1n[nH]c(N)c1-c1ccccc1`, the cytotoxicity at 10 µM is -7.46%.
In the case of `CCn1c(CN2CCCC2)nnc1C1CCN(Cc2ccccn2)CC1`, the cytotoxicity at 10 µM came to 3.11%.
For the molecule `O=C(Nc1cnn(CC(=O)N2CCCCO2)c1)c1ccsc1`, the cytotoxicity at 10 µM is -1.23%.
As for `CC(C#N)CNC(=O)Nc1ccc(-c2cc[nH]n2)cc1` (configuration not stated), the cytotoxicity at 10 µM was -3.27%.
As for `Cc1cc2c(=O)n3c(nc2s1)CCN(C(=O)c1scnc1C)CC3`, the cytotoxicity at 10 µM is -0.774%.
Take `Cn1ncc(N2CCOC(CCNC(=O)CO)C2)cc1=O` (configuration not stated): the cytotoxicity at 10 µM was -8.58%.
Regarding `CCCc1nc(NCCOC)c2c(n1)c(C)nn2CC`, the cytotoxicity at 10 µM stood at 3.36%.
Regarding `O=C(Cc1csc(-c2ccco2)n1)N1CCN(c2nccs2)CC1`, the cytotoxicity at 10 µM is -9.26%.
In the case of `Cc1csc(CN2C[C@@H]3COC[C@]3(C(=O)NCc3ccco3)C2)n1`, the cytotoxicity at 10 µM is -105%.
Turning to `Cc1cnn(Cc2ccc(NC(=O)N3CCCC3)cc2)c1`, the cytotoxicity at 10 µM stood at 1.18%.
In the case of `Cc1nc(CSCCC(=O)NCC(=O)NC(C)C)cs1`, the cytotoxicity at 10 µM was -2.03%.
With `CC(C)NC(=O)N1CCC2(CC1)CC[C@@]1(C(=O)N(C)C)CN(C)C[C@@H]21`, the cytotoxicity at 10 µM is -108%.
Regarding `COCC(=O)Nc1ccc2c(c1)CN(C(=O)c1ccco1)CC2`, the cytotoxicity at 10 µM stood at 7.58%.
As to `CCCS(=O)(=O)N1CCC2(CCC(=O)N(Cc3ccccc3)C2)CC1`, the cytotoxicity at 10 µM was determined as 11.2%.
To `Cc1c(C2CCCN(C(=O)c3cccnc3)C2)n2c(nc1=O)CCC2` (configuration not stated) belongs -17.1%; to `O=C(CNCC1CCCN1c1cccnn1)NCCc1cccs1` (configuration not stated), -6.84%.
For `CCN(Cc1ccc2c(c1)OCO2)C(=O)c1ccc(=O)n(C)c1`, the cytotoxicity at 10 µM came out at 15.9%.
As to `O=C(O)C1CN(c2cccc(Cl)c2)CCO1` (configuration not stated), the cytotoxicity at 10 µM was -12.4%.
Turning to `CC(C)(C)c1ccc(S(=O)(=O)CCNC(=O)c2cnccn2)cc1`, the cytotoxicity at 10 µM was determined as 4.92%.
For the molecule `CCSc1ccccc1C(=O)NCCn1nc(-n2cncn2)ccc1=O`, the cytotoxicity at 10 µM is -5.65%.
Turning to `CCCOCC1CCN(C(=O)c2cnc(-c3csc(C)n3)nc2O)C1` (configuration not stated), the cytotoxicity at 10 µM was 5.25%.
On to `CC(C(=O)N1CCN(Cc2ccc3c(c2)OCO3)CC1)n1ccnc1` (configuration not stated), for which the cytotoxicity at 10 µM is -9.57%.
Under `CN(C(=O)Cc1ccc(F)cc1)C1CCN(c2ccccn2)CC1` stands -15.8%.
As for `Cn1ncc2c1NC(=O)CC2c1ccccc1Br` (configuration not stated), the cytotoxicity at 10 µM was determined as 49%.
To `CN(CCO)C(=O)c1coc(CN2CCN(c3ccccc3F)CC2)n1` belongs 15.7%.
In the case of `Cc1c(C(=O)N2CCC(O)(CN(C)C)C2)c2ccccc2n1C` (configuration not stated), the cytotoxicity at 10 µM was 3.49%.
As to `CN(C)S(=O)(=O)N1CCN(c2cc(-n3cccc3)ncn2)CC1`, the cytotoxicity at 10 µM is 0.781%.
Consider `CC(C)c1cc(C(=O)N2CCN(Cc3ccco3)CC2)n[nH]1`, for which the cytotoxicity at 10 µM was 2.18%.
Turning to `CCN(c1ccc(C(=O)N2CCC(C)CC2)cc1)S(=O)(=O)CC`, the cytotoxicity at 10 µM came to 7.36%.
In the case of `CC1c2cc(F)ccc2CCN1C(=O)c1[nH]c(=O)[nH]c(=O)c1N` (configuration not stated), the cytotoxicity at 10 µM was 7.78%.
On to `Cc1ncc(C(=O)N2CCOC(C(=O)N3CCCCCC3)C2)c(C)n1` (configuration not stated), for which the cytotoxicity at 10 µM was 3.67%.
For `O=S(=O)(C1CC1)N1CCOC2(COCCN(c3ncccn3)C2)C1` (configuration not stated), the cytotoxicity at 10 µM was 8.55%.
As for `CCNC(=O)C1CCN(Cc2csc(-c3ccc(C)o3)n2)CC1`, the cytotoxicity at 10 µM was 6.26%.
With `c1ccc(OCc2cscn2)c(CNC2CCc3ncnn3C2)c1` (configuration not stated), the cytotoxicity at 10 µM is -9.42%.
For `CC(C)n1nc2c(cc1=O)CN(CCOc1ccc(C#N)cc1)CC2`, the cytotoxicity at 10 µM was found to be 14.9%.
For the molecule `COCC1CN(S(=O)(=O)N(C)C)Cc2cnn(CC3CCCC3)c21` (configuration not stated), the cytotoxicity at 10 µM was found to be 12.4%.
Consider `Cc1nnsc1CN(C)C(=O)CN1CC2(CCNCC2)OC1=O`, for which the cytotoxicity at 10 µM turned out to be 11.4%.
`O=C1NCCN1CCNCC1(O)CCCN(CCC2CCCCC2)C1=O` (configuration not stated): the cytotoxicity at 10 µM is -1.04%.
As to `CCc1nc(C2CCCN2Cc2nnc(Cc3ccccc3)o2)no1` (configuration not stated), the cytotoxicity at 10 µM was -0.313%.
Turning to `CNC(=O)c1cc2c(nc1NCC(C)C)CCN(S(=O)(=O)N(C)C)CC2`, the cytotoxicity at 10 µM is -151%.
To `COCC(C)N(Cc1ccccc1OC)C(=O)c1cc(C)[nH]c(=O)c1` (configuration not stated) belongs -3.73%.
On to `COc1ccc(C(=O)CCc2nc(C3CC3)no2)cc1`, for which the cytotoxicity at 10 µM was -2.31%.
Take `CN(C)c1nc(N)nc(CN2CCCC2c2cccs2)n1` (configuration not stated): the cytotoxicity at 10 µM was 5.21%.
Turning to `c1nc2n(n1)CC(NCc1nc(-c3ccsc3)no1)CC2` (configuration not stated), the cytotoxicity at 10 µM is -8.13%.
Regarding `Cc1ccc(S(=O)(=O)N2CCC3(CC(C(=O)NCC4CC4)=NO3)C2)cc1` (configuration not stated), the cytotoxicity at 10 µM came out at 4.35%.
As to `Cc1n[nH]c(C)c1-c1cc(-c2ccc[nH]2)nc(N)c1C#N`, the cytotoxicity at 10 µM worked out at 12.4%.
On to `Cc1ocnc1C(=O)N(C)[C@@H]1CC[C@@H](n2ccnc2C)[C@@H]1O`, for which the cytotoxicity at 10 µM was 0.642%.
Under `Cc1nccc(-c2cccc(NCC(=O)N3CCOC(C)C3)c2)n1` (configuration not stated) stands -0.776%.
In the case of `CC(C)COC(=O)N1CCCN(C(=O)c2ccnc(N(C)C)c2)CC1`, the cytotoxicity at 10 µM was -15.1%.
